Marks after values point to notes of the source that are not given here.
Legend:
Format in all cases: in vitro ADME
[1] = target: T1, UGT2B7 (Homo sapiens, UniProt P16662); assay: Screening of recombinant UGT2B7 for glucuronidation activity; conditions: 250 μM substrate, 5 μg protein, 60 min, 37 °C
T1 sequence (P16662 24-529): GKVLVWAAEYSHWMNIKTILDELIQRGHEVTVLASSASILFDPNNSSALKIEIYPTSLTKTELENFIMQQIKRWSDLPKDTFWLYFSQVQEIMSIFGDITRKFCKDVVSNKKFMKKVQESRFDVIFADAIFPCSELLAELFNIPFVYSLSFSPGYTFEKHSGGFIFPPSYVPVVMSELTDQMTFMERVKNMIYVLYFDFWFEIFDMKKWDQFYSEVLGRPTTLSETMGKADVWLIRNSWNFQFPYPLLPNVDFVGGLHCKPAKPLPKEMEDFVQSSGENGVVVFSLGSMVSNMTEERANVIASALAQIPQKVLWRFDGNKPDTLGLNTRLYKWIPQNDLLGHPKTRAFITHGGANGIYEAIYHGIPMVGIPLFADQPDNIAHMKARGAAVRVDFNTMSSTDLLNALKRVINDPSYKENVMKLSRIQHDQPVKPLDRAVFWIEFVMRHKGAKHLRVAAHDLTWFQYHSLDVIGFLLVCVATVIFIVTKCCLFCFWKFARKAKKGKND
In short: (§1)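 UGT1A1, 1A3, 1A4 and 1A6–1A10 were His-tagged and expressed in baculovirus-infected Sf9 cells; UGT2B4, 2B7, 2B15 and 2B17 were commercial membranes run per supplier protocol. 5 μg membrane protein with 250 μM substrate, 2 mM UDP-GlcUA, Tris–HCl pH 7.4, MgCl2, saccharolactone, 2% DMSO; 37 °C, 60 min; no-substrate controls. Products measured by HPLC-UV/vis; β-glucuronidase hydrolysis separated O- from carboxyl glucuronides.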

[2] = target: T2, UGT2B4 (Homo sapiens, UniProt P06133); assay: Screening of recombinant UGT2B4 for glucuronidation activity; conditions: 250 μM substrate, 5 μg protein, 60 min, 37 °C
T2 sequence (P06133 24-528): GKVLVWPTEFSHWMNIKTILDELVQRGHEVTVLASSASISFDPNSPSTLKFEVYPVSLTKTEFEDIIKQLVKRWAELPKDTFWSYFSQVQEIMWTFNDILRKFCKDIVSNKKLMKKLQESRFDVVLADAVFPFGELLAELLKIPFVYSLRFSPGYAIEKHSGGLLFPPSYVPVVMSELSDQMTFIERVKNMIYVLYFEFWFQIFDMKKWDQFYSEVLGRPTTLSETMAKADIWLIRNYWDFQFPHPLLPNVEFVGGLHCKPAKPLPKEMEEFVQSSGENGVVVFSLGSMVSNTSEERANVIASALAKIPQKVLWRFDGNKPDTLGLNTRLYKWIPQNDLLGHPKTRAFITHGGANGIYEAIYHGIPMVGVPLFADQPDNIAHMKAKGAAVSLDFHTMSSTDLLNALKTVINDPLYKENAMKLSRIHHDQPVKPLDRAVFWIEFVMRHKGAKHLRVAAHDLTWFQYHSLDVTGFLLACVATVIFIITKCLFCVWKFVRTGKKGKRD
In short: as §1

[3] = target: T3, UGT1A10 (Homo sapiens, UniProt Q9HAW8); assay: Steady state kinetics of glucuronidation by recombinant UGT1A10
T3 sequence (Q9HAW8 26-530): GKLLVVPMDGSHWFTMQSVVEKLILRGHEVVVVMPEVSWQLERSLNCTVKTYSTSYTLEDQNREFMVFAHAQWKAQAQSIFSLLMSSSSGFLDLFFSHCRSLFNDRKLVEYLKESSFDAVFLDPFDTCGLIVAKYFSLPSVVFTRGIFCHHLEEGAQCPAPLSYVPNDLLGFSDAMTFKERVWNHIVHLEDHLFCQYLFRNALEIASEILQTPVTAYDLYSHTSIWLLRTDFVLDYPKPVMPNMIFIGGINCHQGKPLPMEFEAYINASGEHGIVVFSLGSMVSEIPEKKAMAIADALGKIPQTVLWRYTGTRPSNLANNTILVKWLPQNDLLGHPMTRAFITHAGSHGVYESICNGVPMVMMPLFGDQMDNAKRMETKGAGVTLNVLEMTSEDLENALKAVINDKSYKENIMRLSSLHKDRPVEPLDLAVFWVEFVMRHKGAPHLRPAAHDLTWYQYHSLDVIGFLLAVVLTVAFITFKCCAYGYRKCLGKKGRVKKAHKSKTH

[4] = target: T4, UGT1A1 (Homo sapiens, UniProt P22309); assay: Steady state kinetics of glucuronidation by recombinant UGT1A1
T4 sequence (P22309 26-533): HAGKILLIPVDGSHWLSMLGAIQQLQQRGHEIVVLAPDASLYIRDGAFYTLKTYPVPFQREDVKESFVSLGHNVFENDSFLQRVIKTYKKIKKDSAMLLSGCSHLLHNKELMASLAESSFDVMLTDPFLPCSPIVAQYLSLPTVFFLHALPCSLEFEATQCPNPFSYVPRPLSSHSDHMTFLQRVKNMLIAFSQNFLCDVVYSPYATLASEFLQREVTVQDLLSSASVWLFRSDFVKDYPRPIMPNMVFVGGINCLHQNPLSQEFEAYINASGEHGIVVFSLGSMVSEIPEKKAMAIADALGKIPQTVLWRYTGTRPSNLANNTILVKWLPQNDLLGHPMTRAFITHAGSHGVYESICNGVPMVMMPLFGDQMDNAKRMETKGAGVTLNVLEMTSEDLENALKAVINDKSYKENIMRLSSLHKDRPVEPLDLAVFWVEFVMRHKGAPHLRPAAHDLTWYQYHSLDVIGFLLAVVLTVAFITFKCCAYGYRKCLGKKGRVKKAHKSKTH

[5] = target: T5, UGT1A8 (Homo sapiens, UniProt Q9HAW9); assay: Steady state kinetics of glucuronidation by recombinant UGT1A8
T5 sequence (Q9HAW9 26-530): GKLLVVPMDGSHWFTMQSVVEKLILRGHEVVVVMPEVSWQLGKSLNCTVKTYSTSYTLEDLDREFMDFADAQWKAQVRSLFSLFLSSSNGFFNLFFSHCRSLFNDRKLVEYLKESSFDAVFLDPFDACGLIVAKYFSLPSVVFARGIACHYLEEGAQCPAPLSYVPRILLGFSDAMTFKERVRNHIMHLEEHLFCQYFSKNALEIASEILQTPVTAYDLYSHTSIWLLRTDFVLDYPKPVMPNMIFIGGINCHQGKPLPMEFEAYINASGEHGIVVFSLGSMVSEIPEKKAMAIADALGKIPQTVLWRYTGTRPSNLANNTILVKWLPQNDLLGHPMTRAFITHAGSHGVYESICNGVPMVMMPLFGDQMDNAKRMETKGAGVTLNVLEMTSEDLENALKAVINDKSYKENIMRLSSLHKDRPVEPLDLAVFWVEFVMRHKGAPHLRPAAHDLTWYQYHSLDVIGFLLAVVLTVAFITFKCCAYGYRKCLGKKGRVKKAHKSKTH

| glucuronidation activity (glucuronide formed) [1] | glucuronidation activity (glucuronide formed) [2] | NI-12a-COO-gluc formation ([3]; COO-glucuronide) | kinetic model ([3]; NI-12a-O-gluc formation) | NI-12a-COO-gluc formation ([4]; COO-glucuronide) | NI-12a-O-gluc formation ([4]; O-glucuronide) | NI-12a-COO-gluc formation ([5]; COO-glucuronide) | Ks ([5]; NI-12a-O-gluc formation, USI model) [µM] | Vmax ([3]; C=N–O-glucuronidation of NI-ST-05) [nm/mg protein/min] | Vmax ([3]; NI-ST-05–N–O-gluc formation) [nmol/mg/min] | kinetic model ([3]; NI-ST-05–N–O-gluc formation) | n (Hill coefficient) ([3]; NI-ST-05–N–O-gluc formation) | kinetic model ([4]; NI-ST-05–N–O-gluc formation, estimated based on an incomplete data set) | Vmax ([4]; NI-ST-05–N–O-gluc formation, estimated based on an incomplete data set, assuming M–M kinetics) | NI-ST-05–N–O-gluc formation ([5]; N–O-glucuronide) | SMILES | kinetic model ([5]; NI-12a-O-gluc formation) |
| --- | --- | --- | --- | --- | --- | --- | --- | --- | --- | --- | --- | --- | --- | --- | --- | --- |
| No activity | No activity | – | – | – | – | – | – | – | – | – | – | – | – | – | COc1cc(/C=C/c2cc([N+](=O)[O-])c(O)c([N+](=O)[O-])c2)cc(OC)c1 [DNR-1, (E)-4-(3,5-dimethoxystyryl)-2,6-dinitrophenol] | – |
| – | – | not produced | Michaelis–Menten and M–M | too low to be assessed | not produced | not produced | 950 ± 449 | – | – | – | – | – | – | – | COc1ccc(/C=C(/C(=O)O)c2cc(OC)c(OC)c(OC)c2)cc1O [NI-12a, (E)-3-(3-hydroxy-4-methoxyphenyl)-2-(3,4,5-trimethoxyphenyl)acrylic acid] | uncompetitive substrate inhibition and USI |
| inactive | inactive | – | – | – | – | – | – | 0.65 | 0.65 ± 0.017 | Hill | 3.4 | M–M ^b | 0.21 ± 0.02 ^b nmol/mg/min | not produced | COc1ccc(C=Cc2cc(OC)cc(OC)c2/C=N/O)cc1 [NI-ST-05, (E)-2,4-dimethoxy-6-(4-methoxystyryl)benzaldehyde oxime] | – |

— paper PMC4002122 (Chemical Research in Toxicology, 2014)
